According to ChEMBL document CHEMBL2424603, “Design, synthesis, and biological and crystallographic evaluation of novel inhibitors of Plasmodium falciparum enoyl-ACP-reductase (PfFabI)” (J Med Chem, 2013):

What was measured:
L6 = assay: Cytotoxicity against rat L6 cells assessed as growth inhibition after 72 hrs by fluorometric analysis; format: cell-based; details: L6, 72 h
How it was run: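 Mammalian L6 cell growth inhibition; IC50 taken as the average of at least two independent assays, each run in duplicate.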

[1] = Selectivity index, ratio of IC50 for rat L6 cells to IC50 for chloroquine/pyrimethamine-resistant Plasmodium falciparum K1; format: toxicity, cell-based; details: rat L6 cells (cytotoxicity) versus Plasmodium falciparum K1, read-out: Ratio IC50
How it was run: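 Ratio of the rat L6 cell growth-inhibition IC50 to the P. falciparum K1 IC50, calculated per WHO/TDR guidelines. Each cell IC50 is the average of at least two independent assays run in duplicate.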

Plasmodium falciparum [2] = assay: Antiplasmodial activity against chloroquine/pyrimethamine-resistant Plasmodium falciparum K1 assessed as growth inhibition after […] by [3H]-hypoxanthine incorporation assay; format: functional, organism-based
How it was run: (§1)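 Tested against the chloroquine- and pyrimethamine-resistant K1 strain, with chloroquine as the standard drug. Growth was read by [3H]hypoxanthine incorporation. IC50 was taken from graphically plotted dose–response curves and averaged over at least two independent assays run in duplicate.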

[3] = Inhibition of recombinant Plasmodium falciparum FabI using crotonoyl-CoA as substrate assessed as consumption of NADH after 10 mins
How it was run: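 Recombinant PfFabI inhibition was followed spectrophotometrically. IC50 is the concentration giving 50% inhibition, reported as the mean of three independent experiments.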

Fatty acid synthase = molecular target: T1, Fatty acid synthase (Plasmodium falciparum, UniProt Q965D7); assay: Inhibition of recombinant Plasmodium falciparum FabZ using crotonoyl-CoA as substrate after 10 mins
T1 sequence (Q965D7 whole entry): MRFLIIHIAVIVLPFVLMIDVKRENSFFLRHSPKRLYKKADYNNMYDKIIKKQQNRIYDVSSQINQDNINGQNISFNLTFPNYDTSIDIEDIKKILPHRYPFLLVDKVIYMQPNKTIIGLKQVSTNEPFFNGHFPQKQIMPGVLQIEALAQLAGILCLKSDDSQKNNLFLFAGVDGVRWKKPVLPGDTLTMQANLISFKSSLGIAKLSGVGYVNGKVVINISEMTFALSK
How it was run: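 Recombinant enzymes PfFabG and PfFabZ were used. IC50 is the concentration giving 50% inhibition, reported as the mean of three independent experiments.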

[4] = molecular target: T2, 3-oxoacyl-(Acyl-carrier protein) reductase (Plasmodium falciparum (isolate 3D7), UniProt Q8I2S7); assay: Inhibition of recombinant Plasmodium falciparum 3D7 FabG using acetoacetyl-CoA as substrate after 10 mins in presence of NADPH
T2 sequence (Q8I2S7 whole entry): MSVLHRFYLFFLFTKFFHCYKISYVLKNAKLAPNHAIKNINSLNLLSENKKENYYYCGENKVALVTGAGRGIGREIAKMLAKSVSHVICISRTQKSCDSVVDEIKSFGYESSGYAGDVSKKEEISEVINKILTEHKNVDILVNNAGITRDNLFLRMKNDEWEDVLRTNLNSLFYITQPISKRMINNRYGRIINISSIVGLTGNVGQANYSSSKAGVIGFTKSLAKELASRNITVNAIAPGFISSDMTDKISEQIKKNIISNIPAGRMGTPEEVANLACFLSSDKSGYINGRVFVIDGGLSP

Plasmodium falciparum [5] = assay: Antiplasmodial activity against asexual blood stage form of Plasmodium falciparum assessed as growth inhibition after 72 hrs by [3H]-hypoxanthine incorporation assay; format: functional, organism-based; how it was run: as §1
[6] = Inhibition of Plasmodium falciparum FabI using crotonoyl-CoA as substrate by UV-Vis spectrophotometric analysis in presence of NADH
How it was run: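 Recombinant PfFabI enzyme, spectrophotometric read-out; IC50 (concentration giving 50% inhibition) reported as the mean of three independent experiments.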

In the case of `O=c1ccc2cc(Oc3ccc(Cl)cc3O)ccc2o1`, the IC50 (L6) is reported as 96.2 µM, the selectivity ratio [1] is reported as 9 and the IC50 (Plasmodium falciparum [2]) is reported as 10.7 µM. It also gave an IC50 [3] of 0.63 µM.
`Cc1cc(=O)oc2ccc(Oc3ccc(Cl)cc3O)cc12` showed an IC50 (L6) of 35.5 µM, a selectivity ratio [1] of 2.2 and an IC50 (Plasmodium falciparum [2]) of 15.6 µM. The IC50 [3] was 14.2 µM.
Work on `CCc1cc(=O)oc2ccc(Oc3ccc(Cl)cc3O)cc12` yielded an IC50 (L6) of 142 µM, a selectivity ratio [1] of 25.6 and an IC50 (Plasmodium falciparum [2]) of 5.6 µM. It also gave an IC50 [3] of 11 µM.
`O=c1ccc2ccc(Oc3ccc(Cl)cc3O)cc2o1` gave an IC50 (L6) of 188 µM, a selectivity ratio [1] of 20.1 and an IC50 (Plasmodium falciparum [2]) of 9.3 µM. For the same compound, the IC50 [3] was 2.7 µM.
In the case of `Cc1cc(=O)oc2cc(Oc3ccc(Cl)cc3O)ccc12`, the IC50 (L6) is reported as 85.9 µM, the selectivity ratio [1] is reported as 9 and the IC50 (Plasmodium falciparum [2]) is reported as 9.5 µM. It also gave an IC50 (Fatty acid synthase) of over 100 µM, an IC50 [4] of over 100 µM and an IC50 [3] of 0.25 µM.
In the case of `CCc1cc(=O)oc2cc(Oc3ccc(Cl)cc3O)ccc12`, the IC50 (L6) is reported as 84.8 µM, the selectivity ratio [1] is reported as 14.9 and the IC50 (Plasmodium falciparum [2]) is reported as 5.7 µM. For the same compound, the IC50 (Fatty acid synthase) was over 100 µM, the IC50 [4] was over 100 µM and the IC50 [3] was 0.27 µM.
Compound `O=c1oc2ccccc2cc1Oc1ccc(Cl)cc1O` has an IC50 (L6) of 108 µM, a selectivity ratio [1] of 7.2 and an IC50 (Plasmodium falciparum [2]) of 15 µM. For the same compound, the IC50 (Fatty acid synthase) was over 100 µM, the IC50 [4] was over 100 µM and the IC50 [3] was 5.5 µM.
In the case of `O=c1oc2ccc(O)cc2cc1Oc1ccc(Cl)cc1O`, the IC50 (L6) is reported as 134 µM, the IC50 (Plasmodium falciparum [2]) is reported as over 15 µM and the IC50 (Fatty acid synthase) is reported as over 100 µM. For the same compound, the IC50 [4] was over 100 µM and the IC50 [3] was 14 µM.
In the case of `O=c1oc2cc(O)ccc2cc1Oc1ccc(Cl)cc1O`, the IC50 (L6) is reported as 144 µM, the IC50 (Plasmodium falciparum [2]) is reported as over 15 µM and the IC50 (Fatty acid synthase) is reported as 16.3 µM. The IC50 [4] was 99 µM and the IC50 [3] was 6 µM.
In the case of `O=c1oc2cc(O)cc(O)c2cc1Oc1ccc(Cl)cc1O`, the IC50 (L6) is reported as 128 µM, the IC50 (Plasmodium falciparum [2]) is reported as over 15 µM and the IC50 (Fatty acid synthase) is reported as 90 µM. It also gave an IC50 [4] of over 100 µM and an IC50 [3] of 44 µM.
`Cc1c(Oc2ccc(Cl)cc2O)c(=O)oc2ccccc12` gave an IC50 (L6) of 51.5 µM, an IC50 (Plasmodium falciparum [2]) of over 15 µM and an IC50 (Fatty acid synthase) of 13 µM. For the same compound, the IC50 [4] was over 100 µM and the IC50 [3] was 12 µM.
With `Cc1c(Oc2ccc(Cl)cc2O)c(=O)oc2cc(O)ccc12` the IC50 (L6) was 96.3 µM, the IC50 (Plasmodium falciparum [2]) was over 15 µM and the IC50 (Fatty acid synthase) was 28 µM. The IC50 [4] was over 100 µM and the IC50 [3] was 15 µM.
Work on `O=c1oc2cc(O)ccc2cc1-c1ccc(Oc2ccc(Cl)cc2O)cc1` yielded an IC50 (L6) of 41 µM, a selectivity ratio [1] of 5.1 and an IC50 (Plasmodium falciparum [2]) of 8 µM. The IC50 (Fatty acid synthase) was 10 µM, the IC50 [4] was over 100 µM and the IC50 [3] was 0.45 µM.
`O=C(O[C@@H]1Cc2c(O)cc(O)cc2O[C@@H]1c1cc(O)c(O)c(O)c1)c1cc(O)c(O)c(O)c1` [EPIGALOCATECHIN GALLATE] showed an IC50 (Fatty acid synthase) of 0.03 µM.
`COc1cc([C@@H]2c3cc4c(cc3[C@H](O)[C@H]3COC(=O)[C@H]23)OCO4)cc(OC)c1OC` [PODOFILOX] showed an IC50 (L6) of 0.006 µM.
`Oc1cc(Cl)ccc1Oc1ccc(Cl)cc1Cl` [TRICLOSAN] gave an IC50 (Plasmodium falciparum [5]) of 1 µM, an IC50 [6] of 0.05 µM and an IC50 (Plasmodium falciparum [2]) of 1.51 µM. For the same compound, the IC50 [3] was 0.05 µM.
